{"source": "paper PMC4739608", "about": "(The Journal of Cell Biology, 2016)", "key": {"NIH3T3 cells": {"tested_on": "NIH3T3 cells", "assay": "Immunofluorescence of IACs in NIH3T3 cells", "type": "cell-based, mouse", "details": "NIH3T3 on FN, 3 µM FAK [i] or 10 µM PF228, 1 h"}, "HFF cells [1]": {"tested_on": "HFF cells", "assay": "Immunofluorescence of IACs in HFF cells", "type": "cell-based, human", "details": "HFFs prespread on FN, 3 µM FAK [i] or 10 µM PF228, 1 h", "in_short": "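Cells were grown on FN-coated (10 µg/ml) coverslips or glass-bottom dishes. HFFs were spread on FN for 1 h before inhibitor or DMSO was added. Cells were fixed in 4% paraformaldehyde for 7 min, then permeabilized with 0.5% Triton X-100 for 10 min. Primary antibodies were applied for 1 h and secondaries for 30 min, in 2% BSA at RT. Stained areas >10 pixels were normalized to total cell area, with count and size per cell.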"}, "HFF cells [2]": {"tested_on": "HFF cells", "assay": "Crystal violet proliferation assay", "type": "cell-based, human", "details": "up to 4 d, total cell number by crystal violet"}, "[3]": {"tested_on": "consensus adhesome proteins", "details": "three other studies; ref Horton et al., 2015b; cited from earlier work"}}}
{"smiles": "CS(=O)(=O)c1cccc(CNc2nc(Nc3ccc4c(c3)CCC(=O)N4)ncc2C(F)(F)F)c1", "note": "[PF228]", "values": [{"measurement": "FAK^Y397 levels by immunofluorescence", "setting": "NIH3T3 cells", "value": "reduction of FAK^Y397 levels"}, {"measurement": "vinculin- or paxillin-containing IACs", "setting": "NIH3T3 cells", "value": "did not affect"}, {"measurement": "FAK^Y397 levels by immunofluorescence", "setting": "HFF cells [1]", "value": "significantly reduced"}, {"measurement": "area and numbers of vinculin- or paxillin-containing IACs, and the actin cytoskeleton", "setting": "HFF cells [1]", "value": "unaffected"}]}
{"smiles": "CN1CCN(CCOc2cc(OC3CCOCC3)c3c(Nc4c(Cl)ccc5c4OCO5)ncnc3c2)CC1", "note": "[Src [i], N-(5-chloro-1,3-benzodioxol-4-yl)-7-[2-(4-methylpiperazin-1-yl)ethoxy]-5-(tetrahydro-2H-pyran-4-yloxy)quinazolin-4-amine]", "values": [{"measurement": "inhibition of proliferation relative to DMSO", "setting": "HFF cells [2]", "value": 30, "unit": "%"}]}
{"smiles": "Cc1ccc2c(c1)C(=O)C1(O)CCN(c3ccccc3)C1=N2", "note": "(stereo not drawn) [blebbistatin]", "values": [{"measurement": "consensus adhesome proteins, mean fold decrease upon blebbistatin treatment", "setting": "[3]", "value": 2.1, "unit": "fold"}]}
